# Most compounds without a hit are left out; they make up all but 3.6% or so of the library.
# VIM-2 inhibitor: inhibitors of Pseudomonas aeruginosa VIM-2 metallo-beta-lactamase; purified VIM-2, nitrocefin hydrolysis, epi-absorbance fluorescence; inhibition, % at 5.6 µM; 290,000 compounds, 0.89% hits;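 active = inhibition above the mean of all tested compounds plus 3 SD, cutoff set per screening run, cut at about 7.5% in these data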;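 note: red hydrolysis product quenches plate fluorescence so inhibitors raise well fluorescence; 0% = enzyme with DMSO and 100% = DMSO without enzyme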
# PAFAH2 inh: inhibitors of human PAFAH2; Q99487; recombinant PAFAH2, FP-rhodamine activity probe, fluorescence polarization; inhibition, % at 3.39 µM; 340,000 compounds, 0.99% hits; AID 492956;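 active = inhibition above the mean over all tested compounds plus 3 SD, cut at about 30% in these data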;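 note: inhibitors block probe labeling of enzyme so polarization drops; 0% = enzyme with DMSO and 100% = wells lacking PAFAH2 protein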
# PAFAH1B3 inh: PAFAH1B3 (human) inhibition; 340,000 compounds, 0.28% hits; inhibition, % at 3.39 µM; recombinant PAFAH1B3, FP-rhodamine probe, fluorescence polarization; Q15102;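 active = inhibition above the screen-wide average of all tested compounds plus 3 SD, cut at about 25% in these data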;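 note: 0% = enzyme with DMSO only and 100% = wells lacking PAFAH1B3 protein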
# Target sequence (Q15102 whole entry, looked up): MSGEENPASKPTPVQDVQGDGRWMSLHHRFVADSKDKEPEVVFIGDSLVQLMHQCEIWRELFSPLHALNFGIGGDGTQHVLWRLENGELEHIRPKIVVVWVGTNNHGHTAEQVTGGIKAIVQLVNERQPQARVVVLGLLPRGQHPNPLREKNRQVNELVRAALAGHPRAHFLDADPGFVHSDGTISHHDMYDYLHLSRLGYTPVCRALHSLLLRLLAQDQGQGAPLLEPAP
# pPAFAH FP inh: inhibitors of human plasma PAF acetylhydrolase (pPAFAH); inhibition, % at 3.39 µM; AID 463082; Q13093; 330,000 compounds, 1.5% hits; recombinant pPAFAH, FP-rhodamine probe fluorescence polarization;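 active = inhibition above the mean inhibition across the screen plus 3 SD, cut at about 25% in these data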;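 note: inhibitors block binding of the rhodamine activity-based probe so polarization drops; 0% = enzyme with DMSO and 100% = wells lacking pPAFAH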
# Target sequence (Q13093 whole entry, looked up): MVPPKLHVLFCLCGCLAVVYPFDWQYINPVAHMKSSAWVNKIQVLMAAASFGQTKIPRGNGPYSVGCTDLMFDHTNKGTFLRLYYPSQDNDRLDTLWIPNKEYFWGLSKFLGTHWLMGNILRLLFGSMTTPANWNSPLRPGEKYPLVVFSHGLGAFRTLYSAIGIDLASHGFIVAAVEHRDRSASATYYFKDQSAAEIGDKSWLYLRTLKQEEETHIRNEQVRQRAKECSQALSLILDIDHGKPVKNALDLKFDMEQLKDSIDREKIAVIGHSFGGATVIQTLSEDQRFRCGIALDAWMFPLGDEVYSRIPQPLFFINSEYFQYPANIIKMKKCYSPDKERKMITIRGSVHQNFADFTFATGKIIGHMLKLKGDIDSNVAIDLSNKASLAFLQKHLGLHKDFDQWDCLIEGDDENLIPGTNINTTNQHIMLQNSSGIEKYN
# IMP-1 inhibitor: blocks Pseudomonas aeruginosa IMP-1 metallo-beta-lactamase. purified IMP-1, nitrocefin hydrolysis, epi-absorbance fluorescence. inhibition, % at 5.6 µM. 290,000 compounds, 0.45% hits. AID 1556;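 active = inhibition above the mean plus 3 SD of all compounds in the same screening run, cut at about 4.5% in these data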;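 note: 0% = IMP-1 with DMSO and 100% = DMSO wells lacking enzyme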
#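 System: Purified IMP-1 | Read-out basis: Percent enzyme inhibition | Controls: IMP-1 with DMSO as 0%, enzyme-free DMSO as 100% | Replicates: One well per compound | Doses: 5.6 µM nominal single concentration | Detection: Epi-absorbance fluorescence, 480 nm excitation, 530 nm emission | Incubation: 25 °C, 15 min preincubation, 25 min reaction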
# PAFAH1B2 inh: blocks human PAF acetylhydrolase 1b catalytic subunit 2; 340,000 compounds, 1.2% hits; P68402; inhibition, % at 3.39 µM; recombinant PAFAH1B2, FP-rhodamine activity probe, fluorescence polarization;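 active = inhibition above the mean of all tested compounds plus 3 SD, cut at about 24% in these data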;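 note: 0% = enzyme with DMSO and 100% = wells lacking PAFAH1B2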
# * marks the source's active call; other numbers are inactive results; . = no result shown.
SMILES,VIM-2 inhibitor,PAFAH2 inh,PAFAH1B3 inh,pPAFAH FP inh,IMP-1 inhibitor,PAFAH1B2 inh
COc1cc([N+](=O)[O-])ccc1NC(=S)NNC(=O)c1ccc2c(c1)OCO2,-8.2,2.7,11.5,18.5,-4.1,9.3
C#CCOCCOCCOCCNc1nc(N2CCN(C(=O)Cn3cc(CC(C)O)nn3)CC2)nc(N2CCN(C(=O)[C@H](CCCCN)n3cc(CC(C)O)nn3)CC2)n1 (some centres not stated),.,5.3,2.9,.,.,0.0
CCCn1c(/C=C/c2ccco2)nc2ccccc21,2.7,18.1,8.4,24.9*,3.6,6.6
O=c1c(Cl)c(O)ccn1C1OC(CO)C(O)C1O (configuration not stated),.,-0.2,1.2,.,.,-1.7
S=c1[nH]nc(-c2cccnc2)n1-c1ccccc1,3.9,5.2,3.1,1.1,-2.7,3.5
Cn1c(NCCN2CCOCC2)nc2c1c(=O)n(Cc1cccc(Cl)c1)c(=O)n2C,-3.3,3.0,-0.7,4.6,-3.0,27.8*
CC(C(=O)N1CCOCC1)(c1ccccc1)c1ccccc1,-1.0,6.7,2.5,-1.6,-2.6,3.2
CC1=NN(c2ccccc2)C(=O)C1C=Nc1ccc(N(C)C)cc1 (configuration not stated),0.0,.,.,34.1*,0.0,.
Cn1cccc1C(=O)OCC(=O)Nc1ccc2c(c1)CCC2,-1.4,62.4*,1.4,27.8*,-1.1,-1.1
Cc1ccc(C(=O)N2CCCC2)cc1S(=O)(=O)Nc1ccccc1,-1.3,8.1,3.6,30.4*,-6.2,0.4
Cc1cccc(C)c1NC(=O)COC(=O)C1C2CC3OC(=O)C1C3C2 (configuration not stated),-1.7,15.6,4.8,-2.2,-1.6,1.2
O=C(NCc1ccccc1)c1sc(=S)n2c1[nH]c(=O)c1ccccc12,-0.7,42.3*,31.4*,33.9*,-1.8,53.6*
CCOC(=O)C1CCN(c2cc3c(cc2NC(=O)c2ccccc2Cl)n(C)c(=O)n3C)CC1,-2.5,2.4,1.1,11.3,-1.3,3.2
CC1=NNC(=O)C1Cc1ccc(F)cc1 (configuration not stated),8.4*,-1.2,6.6,2.5,-2.6,7.6
CNC(=O)NC(=O)C(C)OC(=O)c1ccc(Cl)c(S(=O)(=O)Nc2ccc(F)cc2)c1 (configuration not stated),-1.6,-4.3,-0.4,28.9*,-1.3,-3.7
Cc1c(C(=O)OCCOc2ccc(Br)cc2)sc(=S)n1C,-0.4,2.6,3.3,-1.4,-1.6,28.0*
CCNc1ccccc(-c2ccc3ccccc3n2)c1=O,1.4,1.6,1.8,14.2,0.5,4.5
Cc1cccc(C2c3[nH]c4ccccc4c3CCN2C(=O)c2cc(CC(C)C)nc(C)n2)n1 (configuration not stated),-2.3,2.0,5.1,6.5,-3.9,3.2
Clc1cccc(-c2ccc(CNCc3ccccn3)o2)c1,11.3*,-2.9,7.2,13.8,-6.3,-1.1
O=C1N/C(=N\S(=O)(=O)Cc2ccccc2)S/C1=C/c1cc([N+](=O)[O-])ccc1O,-2.9,12.3,38.9*,31.9*,-2.1,28.7*
Cc1noc(C)c1CSCC(=O)Nc1ccccc1N1CCCCC1,.,-3.8,1.6,7.0,.,29.5*
C/C(CC(=O)Nc1ccc2ccccc2c1)=N\NC(=O)c1cnccn1,-5.3,2.3,8.8,-1.4,-3.7,5.1
CCCCNc1c(-c2cccc(-c3cc(C(C)=O)cs3)c2)nc2cc(C)ccn12,.,4.7,9.6,32.6*,.,6.6
O=C(COC(=O)c1ccc(Cl)nc1)NC1CCCCCC1,.,22.9,-5.5,4.2,.,-0.8
S=c1[nH]cnc2sc(-c3ccccc3)cc12,-4.5,1.4,-5.7,2.1,-2.9,45.9*
SMILES,VIM-2 inhibitor,PAFAH2 inh,PAFAH1B3 inh,pPAFAH FP inh,IMP-1 inhibitor,PAFAH1B2 inh
Cn1c2ccc(Cl)cc2c2nc3ccccc3nc21,-2.2,-5.8,2.4,8.9,-4.0,2.9
COc1ccc(NC(=O)N(C)C[C@H]2Oc3c(NS(=O)(=O)c4cccs4)cccc3C(=O)N([C@H](C)CO)C[C@@H]2C)cc1,.,0.4,9.8,-2.3,.,3.6
O=C(NCCCn1ccnc1)c1cc(-c2ccncc2)nc2ccccc12,11.3*,-1.6,-5.2,1.8,-1.4,3.1
CCn1c2ccccc2c2nnc(SCC(=O)Nc3ccc4c(c3)OCO4)nc21,-1.7,2.8,3.3,5.0,-3.6,6.5
CC(C)c1ccc(N2C(=O)CC(Sc3nc4ccccc4o3)C2=O)cc1 (configuration not stated),-3.9,-7.7,10.3,5.0,-2.2,25.9*
COc1cc(NS(=O)(=O)c2ccc(-c3ccc(=O)[nH]n3)o2)cc(OC)c1OC,-0.9,6.4,1.7,6.0,-3.6,-6.8
COc1ccc(NC(=O)c2cc3ccc(O)cc3o/c2=N\O)cc1,0.4,-0.9,4.3,8.5,-1.2,-6.2
COc1ccc(Cc2nnc(NC(=O)Nc3cccc(OC)c3)s2)cc1,0.4,-3.3,-0.9,-0.9,-1.0,-2.7
Nc1cc(N)nc(SCCN2CCCCC2)n1,-0.4,2.1,9.4,-3.7,-0.5,2.4
O=S(=O)(Nc1cccnc1)c1ccc(Br)c2ccccc12,-0.1,3.1,8.8,10.7,-1.6,25.9*
CN(C)/C=C(\C=O)c1onc(-c2ccccc2Cl)c1C#N,-2.7,32.8*,2.8,4.2,-4.1,-1.6
Cc1ccc(C2C(C#N)=C(N)SC(N)=C2C#N)cc1,-1.2,-66.8,-29.7,.,-3.3,-15.2
CCCCn1c(/C=C/c2ccco2)nc2ccccc21,-4.4,4.0,0.5,16.3,-4.3,-1.1
CCN(Cc1ccccc1)c1ccc(/C=N/NC(=O)c2cccc(S(=O)(=O)N3CCOCC3)c2)cc1,-3.0,-7.3,3.5,28.3*,-1.6,13.3
COc1ccc(-c2cc(C3CC3)nc3sc(C#N)c(N)c23)cc1,-0.5,-5.2,4.3,31.2*,-2.6,-0.1
COc1ccc(-c2ccc(CCC(=O)O)n2CC(C)C)cc1,2.5,-2.6,11.7,11.1,7.1*,-3.3
CC(C)CN(C(=O)c1cc(=O)[nH]c2ccccc12)c1c(N)n(Cc2ccccc2)c(=O)[nH]c1=O,.,5.6,-3.7,4.3,.,1.1
NC(=O)c1sc(=S)n2c1[nH]c(=O)c1sccc12,8.2*,14.0,7.3,10.1,-1.4,5.2
CSc1ccc(C(c2c(C(=O)O)[nH]c3ccccc23)c2c(C(=O)O)[nH]c3ccccc23)cc1,1.5,26.9,6.2,29.0*,-3.4,61.7*
CCN(Cc1ccccc1)c1ccc(/C=N/NS(=O)(=O)c2cccc([N+](=O)[O-])c2)cc1,-0.1,5.4,-3.6,4.0,-0.4,45.1*
CCn1c(SCC(=O)O)nnc1-c1cc2c(C)nn(-c3ccccc3)c2s1,10.2*,8.7,1.3,0.4,-3.0,-0.1
COC(=O)CCC(=O)Nc1ccc(S(=O)(=O)Nc2nc(C)cc(C)n2)cc1,-0.3,1.0,2.5,-0.4,4.8*,1.9
CCCc1c(-c2ccc(O)cc2)nn(-c2ccc(O)cc2)c1-c1ccc(O)cc1,.,0.8,11.4,33.2*,.,4.7
O=C(Nc1nc(=O)c2ccccc2s1)c1ccccc1,11.0*,5.3,8.2,-3.4,-2.4,0.2
CC(=O)c1c(C(C)=O)c(C)n(-c2ccc(C(=O)O)cc2)c1C,0.4,-4.6,5.4,-1.0,-2.7,1.6

# Screening results: PubChem, The Scripps Research Institute Molecular Screening Center
